These results are taken from ChEMBL document CHEMBL1177650, “Synthesis, structural elucidation and in vitro antiparasitic activity against Trypanosoma cruzi and Leishmania chagasi parasites of novel tetrahydro-1-benzazepine derivatives” (Bioorg Med Chem, 2010).

Molecules are shown by their SMILES.

Data set [1] is described as follows: Cytotoxicity against african green monkey Vero cells after 72 hrs by MTT assay. It is filed as cell-based. As to conditions: chlorocebus sabaeus. An outline of the steps:
(§1)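 Vero or transformed THP-1 cells incubated with compound (0.3–300 μM) 72 h at 37 °C, 5% CO2; untreated controls. MTT read-out, formazan OD at 580 nm; % cytotoxicity = 100 × (OD control − OD treated)/OD control. CC50/CC90 by sigmoidal regression; triplicates, repeated twice. DMSO stocks 100× concentrated, diluted in medium.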
A general note: Tetrazolium dyes change colour on reduction, which living cells bring about.

The nature of data set [2]: Selectivity index, CC50 for human THP1 cells to IC50 for Leishmania chagasi MHOM/BR/74/PP75 amastigotes. It is filed as functional, THP-1. An outline of the steps:
(§2)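 Selectivity index computed as CC50 in THP-1 cells divided by IC50 against the L. chagasi stage named in the line.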

Data set [3] deals with Trypanosoma cruzi. Put plainly: Antitrypanosomal activity against Trypanosoma cruzi 320I01 amastigotes infected in african green monkey Vero cells after 5 days by Giemsa staining. It is filed as functional, organism-based. As to conditions: 320I01, Vero, 120 h. An outline of the steps:
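Vero cells (RPMI, 5% hiSBF, 37 °C, 5% CO2) infected 24 h with tissue-derived T. cruzi trypomastigotes at parasite:cell 10:1. Compound dilutions (top 100 μM) applied 5 days at 37 °C, 5% CO2, medium changed once at day 3. Infected cells scored per 300 cells on methanol-fixed Giemsa preparations; IC50/IC90 by sigmoidal regression; triplicates, two experiments.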

The nature of data set [4]: Selectivity index, CC50 for african green monkey Vero cells to IC50 for Trypanosoma cruzi 320I01 epimastigote. The data set is classed as functional. Put shortly:
(§3)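 Selectivity index computed as CC50 in Vero cells divided by IC50 against the T. cruzi stage named in the line.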

Data set [5] in a line: Selectivity index, CC50 for human THP1 cells to IC50 for Leishmania chagasi MHOM/BR/74/PP75 promastigotes. It is filed as functional, THP-1. Put shortly: as §2
For data set [6], the system named is Leishmania chagasi. Description: Antileishmanial activity against Leishmania chagasi MHOM/BR/74/PP75 amastigotes infected in human THP1 cells after 5 days by Giemsa staining. It is filed as functional, organism-based. The following applies: MHOM/BR/74/PP75, THP-1, 120 h. Put shortly: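 THP-1 cells (RPMI, 5% hiSBF, 37 °C, 5% CO2) transformed, then infected 24 h with late-phase L. chagasi promastigotes at parasite:cell 10:1. Treated with compound dilutions (top 100 μM) 5 days at 37 °C, 5% CO2, medium changed once after 3 days. Infected cells counted per 300 cells on methanol-fixed Giemsa slides; IC50/IC90 by sigmoidal regression; triplicates, repeated twice.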

Data set [7] is described as follows: Selectivity index, CC50 for african green monkey Vero cells to IC50 for Trypanosoma cruzi 320I01 amastigotes. The data set is classed as functional. Put shortly:
as §3

The subject of data set [8] is Leishmania chagasi. Put plainly: Antileishmanial activity against Leishmania chagasi MHOM/BR/74/PP75 promastigotes after 72 hrs by haemocytometry. As to conditions: MHOM/BR/74/PP75, 72 h. The data set is classed as functional, organism-based. An outline of the steps: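 Late-phase L. chagasi promastigotes, grown at 28 °C in RPMI 1640 with hemin, HEPES and 10% hiSBF, exposed to threefold serial dilutions (0.3–100 μM) for 72 h at 28 °C; untreated controls. Growth inhibition from haemocytometer counts; IC50/IC90 by sigmoidal regression; triplicates, repeated twice.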

Data set [9] can be described thus: Cytotoxicity against human THP1 cells after 72 hrs by MTT assay. The data set is classed as cell-based. The following applies: THP-1 cells. An outline of the steps:
as §1

In data set [10] the test system is Trypanosoma cruzi. Put plainly: Antitrypanosomal activity against Trypanosoma cruzi 320I01 epimastigotes after 72 hrs by haemocytometry. As to conditions: 320I01, 72 h. The data set is classed as functional, organism-based. Put shortly: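 Late-phase T. cruzi epimastigotes cultured in LIT medium with hiFCS at 28 °C; threefold serial dilutions (0.3–100 μM) for 72 h at 28 °C, untreated controls. Parasites counted in a haemocytometer; IC50/IC90 by sigmoidal regression; each concentration in triplicate, two experiments.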

As to `O[C@@H]1Cc2cc(Cl)ccc2N[C@H](c2c(F)cccc2Cl)C1` (relative stereo), the figures for the CC50 at 72 h in data set [1] and in [9] were 92 µM and 110 µM, respectively. The CC90 at 72 h worked out at 182 µM in data set [1] and 214 µM in data set [9]. Further, the “Selectivity Index” value is recorded as greater than 1 in data set [2], 6.36 in [4], 2.76 in data set [5] and greater than 2 in [7]. The IC50 in [3] was greater than 34.1 µM; in [6] it was 73.2 µM; in data set [8], 39.8 µM; in [10], 14.5 µM. Further, the 90% effect concentration (IC90) was greater than 34.1 µM in data set [3], greater than 100 µM in data set [6], 78.5 µM in data set [8] and 34.8 µM in data set [10].
With `O[C@@H]1Cc2ccccc2N[C@H](c2c(Cl)cccc2Cl)C1` (relative stereo), the CC50 at 72 h in data set [1] and in data set [9] was greater than 300 µM in each case. Moreover, the CC90 at 72 h in data set [1] and in [9] was greater than 300 µM throughout. For the same compound, the “Selectivity Index” value in [2] is greater than 3; in [4], greater than 6; in data set [5], greater than 3; in data set [7], greater than 4. In addition, the IC50 is 69.9 µM in data set [3], greater than 100 µM in data set [6], greater than 100 µM in data set [8] and 48.9 µM in data set [10]. Also, the IC90 in [3], in [6], in data set [8] and in data set [10] was greater than 100 µM in each case.
With `O[C@@H]1Cc2ccccc2N[C@H](c2c(F)cccc2Cl)C1` (relative stereo), the CC50 at 72 h in data set [1] and in [9] was greater than 300 µM each time. Also, the CC90 at 72 h in [1] and in data set [9] was greater than 300 µM throughout. The “Selectivity Index” value in data set [2], in data set [4], in data set [5] and in [7] was greater than 3 in each case. Moreover, the half-maximal inhibitory concentration (IC50) in data set [3], in data set [6], in data set [8] and in data set [10] was greater than 100 µM in each case. Further, the IC90 in data set [3], in data set [6], in data set [8] and in [10] was greater than 100 µM each time.
For the compound `O[C@@H]1Cc2cc(Cl)ccc2N[C@H](c2c(Cl)cccc2Cl)C1` (relative stereo), the CC50 at 72 h in data set [1] is 49.9 µM; in data set [9] it was 59.6 µM. Besides, the CC90 at 72 h in data set [1] is 176 µM; in data set [9], greater than 293 µM. The “Selectivity Index” value in data set [2] is on record as greater than 1; in data set [4] it was 3.36; in data set [5] it was 4.06; in [7], greater than 1. In addition, the IC50 in [3] was greater than 32.5 µM; in data set [6], greater than 32.5 µM; in [8], 14.7 µM; in data set [10], 14.8 µM. In addition, the IC90 was greater than 32.5 µM in data set [3], greater than 32.5 µM in [6], 30.3 µM in data set [8] and 53 µM in [10].
As to `Cc1ccc2c(c1)C[C@@H](O)C[C@@H](c1ccccc1Cl)N2` (relative stereo), the 50% cytotoxic concentration (CC50) at 72 h in data set [1] was 82.4 µM; in data set [9], 85.2 µM. Besides, the CC90 at 72 h in data set [1] and in [9] was greater than 300 µM in each case. The “Selectivity Index” value in data set [2] is on record as greater than 0.85; in data set [4] it was 3.67; in data set [5], 2.06; in [7] it was 1.8. For the same compound, the IC50 is 45.8 µM in data set [3], greater than 100 µM in data set [6], 41.3 µM in data set [8] and 22.4 µM in data set [10]. Moreover, the 90% effect concentration (IC90) is 73.6 µM in data set [3], greater than 100 µM in [6], 49.4 µM in data set [8] and 67.2 µM in data set [10].
In the case of `O[C@@H]1Cc2cc(Cl)ccc2N[C@H](c2ccccc2Cl)C1` (relative stereo), the results for the CC50 at 72 h in [1] and in data set [9] were 106 µM and 75.5 µM, respectively. For the same compound, the CC90 at 72 h in data set [1] and in [9] was greater than 300 µM each time. Besides, the “Selectivity Index” value in data set [2] was greater than 0.75; in data set [4], 6.91; in [5], 1.5; in data set [7] it was greater than 1. In addition, the IC50 was greater than 100 µM in data set [3], greater than 100 µM in data set [6], 50.2 µM in data set [8] and 15.3 µM in [10]. The 90% effect concentration (IC90) is greater than 36.1 µM in data set [3], greater than 100 µM in [6], greater than 100 µM in [8] and 35.7 µM in [10].
Turning to `O[C@@H]1Cc2cc(Cl)ccc2N[C@H](c2ccccc2F)C1` (relative stereo), the cytotoxic concentration (CC50) at 72 h in [1] was determined as 182 µM; in data set [9], 110 µM. The CC90 at 72 h is greater than 300 µM in data set [1] and 273 µM in [9]. The “Selectivity Index” value in data set [2] is given as greater than 1; in data set [4] it was 10.53; in data set [5], 2.02; in data set [7], greater than 4. Moreover, the half-inhibitory concentration (IC50) in data set [3] was greater than 38.1 µM; in [6] it was greater than 100 µM; in data set [8], 54.5 µM; in data set [10] it was 17.3 µM. In addition, the 90% effect concentration (IC90) in data set [3] is greater than 38.1 µM; in data set [6], greater than 100 µM; in [8], greater than 100 µM; in [10], 79.9 µM.
`O[C@@H]1Cc2ccccc2N[C@H](c2ccccc2Cl)C1` (relative stereo): the 50% cytotoxic concentration (CC50) at 72 h in data set [1] and in data set [9] was greater than 300 µM in each case. The CC90 at 72 h in data set [1] and in [9] was greater than 300 µM in each case. Besides, the “Selectivity Index” value is on record as greater than 3 in data set [2], greater than 6 in [4], greater than 3 in data set [5] and greater than 3 in [7]. Further, the IC50 in [3] was greater than 100 µM; in data set [6] it was greater than 100 µM; in data set [8], 84.4 µM; in data set [10], 49.7 µM. For the same compound, the IC90 in [3], in [6], in [8] and in data set [10] was greater than 100 µM throughout.
With `O[C@@H]1Cc2ccccc2N[C@H](c2ccccc2F)C1` (relative stereo), the CC50 at 72 h in data set [1] and in data set [9] was greater than 300 µM throughout. The CC90 at 72 h in data set [1] and in [9] was greater than 300 µM throughout. The “Selectivity Index” value was greater than 3 in data set [2], greater than 4 in data set [4], greater than 3 in data set [5] and greater than 3 in data set [7]. In addition, the half-inhibitory concentration (IC50) is greater than 100 µM in data set [3], greater than 100 µM in data set [6], greater than 100 µM in [8] and 63 µM in data set [10]. Moreover, the concentration for an effect of 90% (IC90) in [3], in [6], in data set [8] and in [10] was greater than 100 µM in each case.
Turning to `C[C@@H]1[C@H](O)[C@@H](C)/C=C/C=C/C=C/C=C/C=C/C=C/C=C/[C@H](O[C@@H]2O[C@H](C)[C@@H](O)[C@H](N)[C@@H]2O)C[C@@H]2O[C@](O)(C[C@@H](O)C[C@@H](O)[C@H](O)CC[C@@H](O)C[C@@H](O)CC(=O)O[C@H]1C)C[C@H](O)[C@H]2C(=O)O` [AMPHOTERICIN B], in data set [2], the “Selectivity Index” value was determined as 109.87. Further, the “Selectivity Index” value in data set [5] is 439.5. In data set [6], the IC50 amounted to 0.08 µM and the IC90 amounted to 0.14 µM. Besides, in [8], the IC50 turned out to be 0.02 µM and the 90% effect concentration (IC90) was determined as 0.02 µM. In data set [9], this compound came in with a cytotoxic concentration (CC50) at 72 h of 8.79 µM and a CC90 at 72 h of 34.9 µM.
In data set [1], `CC1CS(=O)(=O)CCN1/N=C/c1ccc([N+](=O)[O-])o1` (stereo not given) [NIFURTIMOX] returned a CC50 at 72 h of 61.4 µM and a CC90 at 72 h greater than 300 µM. Also, in data set [3], half-maximal inhibition (IC50) required 2.3 µM and the IC90 worked out at 9.06 µM. For the same compound, the “Selectivity Index” value in data set [4] is recorded as 26.36. In data set [7], the “Selectivity Index” value is 26.7. In data set [10], this compound showed a 50% inhibitory concentration (IC50) of 2.33 µM and a 90% effect concentration (IC90) of 23.4 µM.

The CC50 is the concentration giving 50% cytotoxicity. Usually IC50 stands for the concentration that inhibits the measured activity by half. Usually IC90 stands for the concentration at which the effect reaches the 90% level.
